ADAM10 inh: inhibits human ADAM10 | O14672 | recombinant ADAM10, EDANS/DABCYL FRET peptide cleavage, 3 h | inhibition, % at 7 µM | 0.62% of 370,000 active;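 active means inhibition above a per-campaign cutoff equal to the mean of compounds falling between control-based bounds plus 3 SD, cut at about 20% in these data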;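 further: 0% = DMSO wells while the 100% control is not disclosed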
ADAM17 inh: inhibitors of human ADAM17; recombinant ADAM17, EDANS/DABCYL FRET peptide cleavage; inhibition, % at 6.95 µM; 0.83% of 370,000 active; AID 720648;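 active means inhibition above the mean of compounds lying between control limits plus 3 SD, set per campaign, cut at about 8.5% in these data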;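 further: 0% = DMSO-only wells as the low control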
PLC-beta3 inh: PLC-beta3 (human) inhibition, primary screen | Q01970 | 0.18% of 370,000 active | inhibition, % at 12.2 µM | Purified PLC-beta3, fluorogenic substrate, fluorescence;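 further: 0% = median of compound wells on plate and 100% = full blocker control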
Target sequence (Q01970 whole entry, looked up): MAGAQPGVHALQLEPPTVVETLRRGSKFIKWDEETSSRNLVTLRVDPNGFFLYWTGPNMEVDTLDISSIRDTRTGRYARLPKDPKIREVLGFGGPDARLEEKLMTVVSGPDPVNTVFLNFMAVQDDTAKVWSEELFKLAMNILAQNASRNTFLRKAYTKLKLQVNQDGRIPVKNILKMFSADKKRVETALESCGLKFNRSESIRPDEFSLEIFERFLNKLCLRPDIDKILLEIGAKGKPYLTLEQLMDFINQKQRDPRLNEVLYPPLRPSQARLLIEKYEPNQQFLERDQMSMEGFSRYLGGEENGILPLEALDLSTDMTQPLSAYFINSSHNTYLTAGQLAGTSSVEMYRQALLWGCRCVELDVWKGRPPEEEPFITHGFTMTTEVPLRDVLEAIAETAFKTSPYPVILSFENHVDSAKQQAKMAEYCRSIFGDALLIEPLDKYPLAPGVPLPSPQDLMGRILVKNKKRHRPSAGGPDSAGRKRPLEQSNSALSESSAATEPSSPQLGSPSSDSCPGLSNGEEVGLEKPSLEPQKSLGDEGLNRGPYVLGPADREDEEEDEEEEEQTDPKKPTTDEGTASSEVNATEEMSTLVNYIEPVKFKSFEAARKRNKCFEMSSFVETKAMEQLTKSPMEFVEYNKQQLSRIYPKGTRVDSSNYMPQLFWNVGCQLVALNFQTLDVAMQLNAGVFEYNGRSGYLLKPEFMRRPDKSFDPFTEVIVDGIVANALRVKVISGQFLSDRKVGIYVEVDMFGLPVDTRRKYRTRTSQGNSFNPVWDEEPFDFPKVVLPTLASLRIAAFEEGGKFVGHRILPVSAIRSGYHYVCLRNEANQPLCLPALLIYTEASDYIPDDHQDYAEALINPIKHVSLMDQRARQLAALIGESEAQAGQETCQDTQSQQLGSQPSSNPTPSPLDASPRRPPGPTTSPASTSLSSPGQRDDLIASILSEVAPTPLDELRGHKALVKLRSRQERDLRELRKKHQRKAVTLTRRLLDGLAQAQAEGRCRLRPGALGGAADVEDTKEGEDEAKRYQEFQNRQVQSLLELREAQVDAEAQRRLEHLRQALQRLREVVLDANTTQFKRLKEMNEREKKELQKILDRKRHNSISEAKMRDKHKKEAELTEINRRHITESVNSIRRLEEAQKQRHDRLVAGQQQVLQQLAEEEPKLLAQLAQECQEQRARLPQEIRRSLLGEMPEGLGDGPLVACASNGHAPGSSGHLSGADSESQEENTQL
Tn6 DDE FP: inhibitors of Tn6 peptide binding to human fibrin DD(E). inhibition, % at 8.3 µM. Fibrin DD(E) TRITC-Tn6 fluorescence polarization displacement. 0.21% of 370,000 active. AID 720509;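 active means inhibition above a per-campaign cutoff: mean of compounds within control limits plus 3 SD, cut at about 15% in these data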;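 further: 0% = median of all compound wells on the plate and 100% = blocking peptide control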
PLC-gamma1 inh: blocks human PLC-gamma1 enzyme activity | 0.84% of 370,000 active | AID 720700 | purified PLC-gamma1, fluorogenic substrate, fluorescence | P19174 | inhibition, % at 12.2 µM; in the data active means inhibition above about 9.5%
DDE Tn7 FP inh: DD(E)-Tn7 binding inhibition, primary FP screen; AID 720508; inhibition, % at 8.3 µM; FP displacement of FITC-Tn7 peptide from fibrin DD(E); 0% = median of compound wells per plate; 0.13% of 370,000 active;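 active means inhibition above the mean of compounds falling within the control limits plus 3 SD of them, cut at about 14% in these data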;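 further: 0% = plate median of compound wells and 100% = 10 µM Aha-Tn7 peptide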
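assay system = human clot-derived fibrin DD(E) complex | quantity = Fibrin-DD(E) at 2 µM final | timing = 10 min preincubation, 3 h with tracer, room temperature | signal = fluorescence polarization | measure = percent inhibition | benchmarks = high control wells with 10 µM unlabelled Aha-Tn7 peptide (full inhibition) | replicates = singlicate testing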
PLCg1 ctr: counter-screen for PLC-beta3 inhibitors: inhibitors of human PLC-gamma1. shares compounds with PLC-gamma1 inh. purified PLC-gamma1, fluorogenic substrate, fluorescence. inhibition, % at 12.3 µM. 3.1% of 3,300 active; in the data active means inhibition above about 9.5%
PLCbeta3 conf: confirmation of human PLC-beta3 inhibitors. shares compounds with PLC-gamma1 inh. purified PLC-beta3, fluorogenic substrate fluorescence. inhibition, % at 12.3 µM. 1% of 3,300 active
* marks the source's active call; other numbers are inactive results; . = not tested or not shown. Only some compounds are listed: those with a hit (about 2.3% of all), similar ones and a draw of the others. Unless noted, no stated cut-off is given here; in the data, active means inhibition above about 11%; inactive means the rest.

SMILES | ADAM10 inh | ADAM17 inh | PLC-beta3 inh | Tn6 DDE FP | PLC-gamma1 inh | DDE Tn7 FP inh | PLCg1 ctr | PLCbeta3 conf
CSc1ccc(C=Nn2c(-c3cc(C)[nH]n3)n[nH]c2=S)cc1 | -4 | -5 | -2 | -4 | -5 | 6 | . | .
COC(=O)C1=C(C)N(Cc2ccccc2)C(=S)NC1c1ccc(Br)cc1 (centres undefined) | 5 | 3 | 4 | -7 | 9.7* | -5 | -1 | 0
COc1ccc(Nc2nc(Nc3ccc(OC)cc3)nc(SC3=NCCS3)n2)cc1 | 17 | 4 | 1 | -9 | 13* | -6 | 4 | 4
Cc1cc(C(=O)Nc2ccccc2N2CCCCC2)no1 | 4 | 5 | 8 | 2 | 9.8* | -1 | -5 | -21
O=C(OC12CCCN(C1)/C(=C/c1ccc(Cl)cc1)C2)c1ccccc1 (centres undefined) | 9 | 6 | 4 | -9 | 4 | -11 | . | .
Cc1ccccc1OCC(=O)N(Cc1cccs1)C1CCS(=O)(=O)C1 (centres undefined) | 4 | -6 | 1 | -5 | 1 | 2 | . | .
CSCC[C@H](NC(=O)c1nn(C)c(=O)c2ccccc12)c1nc2ccccc2[nH]1 | -2 | 3 | 1 | 2 | 13* | -5 | -9 | -6
O=C(C(=Cc1ccc(F)cc1)C(=O)c1ccccc1)c1ccccc1 | -9 | 1 | 2 | 2 | 0 | 1 | . | .
CCCCNC(=O)COC(=O)CCC(=O)c1ccc(F)cc1 | 9 | 3 | 4 | -6 | 6 | -5 | . | .
CNC(=O)C1Cc2c(-c3cccc(F)c3)ccnc2O1 (centres undefined) | 6 | 7 | 4 | 1 | 16* | 3 | -4 | 1
O=C(COC(=O)c1ccc(F)c(S(=O)(=O)N2CCOCC2)c1)c1ccc(Cl)cc1 | 2 | 1 | -4 | 0 | 1 | -2 | . | .
Cc1cc(NC(=O)c2ccc3c(c2)OCO3)ccc1NC(=O)c1ccco1 | 1 | -1 | 5 | -8 | -3 | -7 | . | .
Cc1ccc(N(C(=O)CCC(=O)Nc2cc(C)on2)C(C(=O)NC2CCCC2)c2ccncc2)cc1 (centres undefined) | 11 | 3 | 4 | -1 | 10* | -2 | 6 | 4
CCC(C)NC(=O)CSc1nc2c(sc3ccccc32)c(=O)n1CCCN1CCOCC1 (centres undefined) | -13 | -5 | 3 | 3 | 9.9* | 3 | -3 | 0
COc1ccc(NC(=O)CCCCCN2C(=O)CCC2=O)cc1Cl | 5 | -2 | 5 | -2 | -1 | 3 | . | .
CC(C)[C@H](N)C(=O)N1CCC[C@@H]1C(=O)N1CCC2CCN(S(=O)(=O)c3ccccc3)CC21 (some centres undefined) | 3 | -3 | 0 | 2 | 0 | 3 | . | .
NC(N)=N/N=C/c1ccc(OCc2ccccc2)c(OCc2ccccc2)c1 | 14 | 8 | -4 | -26 | 12* | -1 | 4 | 4
CN(Cc1ccccc1)S(=O)(=O)c1cccc(C(=O)OCc2cccc([N+](=O)[O-])c2)c1 | 1 | 2 | -1 | -4 | 0 | 2 | . | .
O=C(c1ccc(Cl)cc1)N1CCCOC1 | 6 | 6 | 13* | -10 | 16* | -3 | 4 | 2
Cc1cc(C(=O)NC(=S)Nc2cccc(C(=O)O)c2C)ccc1[N+](=O)[O-] | 9 | 4 | 5 | -6 | 9.8* | -3 | 4 | 1
Cc1ccc(C(=O)NC(C)CCc2ccccc2)cc1[N+](=O)[O-] (centres undefined) | 7 | 8 | 3 | -7 | 13* | -2 | -2 | -2
COc1cc(S(=O)(=O)N2CCN(c3ccccc3)CC2)ccc1Cl | 11 | 4 | 1 | -2 | 10* | 0 | -7 | -2
NC(=O)c1cc(S(=O)(=O)NCCc2ccc(Cl)cc2)cs1 | 10 | 8 | -6 | -4 | 12* | -5 | -6 | -5
Cc1ccc(-n2c(SCC(=O)Nc3cccc4ccccc34)nnc2-c2ccccc2)cc1 | -2 | 2 | 0 | 3 | 1 | 3 | . | .
CC(=O)Nc1ccc2c(c1)C(=O)N(C)[C@H]1CC[C@H](CC(=O)NCc3ccc(F)cc3)O[C@@H]1CO2 | 6 | -1 | 7 | -1 | 6 | 3 | . | .
SMILES | ADAM10 inh | ADAM17 inh | PLC-beta3 inh | Tn6 DDE FP | PLC-gamma1 inh | DDE Tn7 FP inh | PLCg1 ctr | PLCbeta3 conf
Cc1ccc(CCN2CC(C(=O)NCc3cccnc3)CC2=O)cc1 (centres undefined) | 13 | 2 | 7 | 11 | 12* | 8 | -2 | -1
CCCNC(=O)c1ccc2c(c1)nc(C)n2-c1cccc(C)c1 | 0 | 6 | 4 | 4 | 13* | -2 | 4 | -1
Cn1cnnc1SCNC(=O)C(F)(F)F | 9 | 6 | 12* | 12 | 6 | 5 | -8 | -4
CC(NC(=O)c1ccc([N+](=O)[O-])cc1Cl)C1CC2CCC1C2 (centres undefined) | 12 | 4 | 7 | 1 | 11* | -1 | -3 | 0
CSc1cccc(NC(=O)CN(c2cccc(C)c2)S(C)(=O)=O)c1 | -3 | -1 | 1 | -10 | 11* | -3 | -6 | -1
CCOc1cc(/C=N/Nc2nnc(C)n2N)ccc1O | -4 | 3 | 5 | 2 | 20* | -2 | -5 | -1
COC(=O)[C@]12C[C@H](CC(=O)NCc3cccs3)C(=O)N(Cc3ccc(Cl)cc3Cl)C1=C[C@H](COCc1ccccc1)O[C@@H]2C | 14 | 7 | 1 | 2 | 1 | 1 | . | .
O=C(NC1CCCCCCC1)C1CCN(S(=O)(=O)N2CCCC2)CC1 | 5 | 3 | 3 | -2 | 11* | -7 | -6 | -6
Cc1ccc2nc(NC(=O)CN3C(=O)NC4(CCCCC4)C3=O)sc2c1 | 5 | 4 | 0 | 1 | 12* | -10 | 0 | 1
Cc1ccc(S(=O)(=O)N2O[C@@H](c3ccccc3)C[C@H]2CON2C(C)(C)CCCC2(C)C)cc1 | 4 | 3 | 13* | -4 | 11* | 1 | 0 | -5
O=S(=O)(c1ccc(Cl)s1)N1CCC(c2cn3ccccc3n2)CC1 | -160 | -51 | -99 | 4 | -77 | 0 | . | .
CCCCCCCC(=O)N[C@H]1CC[C@@]23CCCN2C(=O)CCC[C@H]3[C@H]1CCC | -4 | -4 | 1 | 2 | 2 | 3 | . | .
Cc1ccc(S(=O)(=O)Nc2ccc3c(c2)CCC3)cc1C | -7 | 6 | -3 | -5 | 13* | -3 | 1 | 0
O=C1CCC[C@H]2Cc3nc4cc5c(cc4cc3C[C@]23CCCN13)OCO5 | -42 | -13 | -4 | -4 | -2 | -2 | . | .
